Test results as given in ChEMBL document CHEMBL1275406, “Comparison of the antimicrobial effects of chlorine, silver ion, and tobramycin on biofilm” (2008).
Calls of active or inactive are those of the source. No cut-off for these calls is given here.

Columns and labels:
Pseudomonas aeruginosa [1] = assay: Ratio of antimicrobial activity against Pseudomonas aeruginosa PAO1 grown as biofilm assessed as concentration and time required inactivate 2 log bacterial cells to antimicrobial activity against Pseudomonas aeruginosa PAO1 grown as planktonic cells assessed as concentration and time required inactivate 2 log bacterial cells; format: functional
Method in brief: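 Ratio computed as biofilm CT over planktonic CT for 2-log inactivation of PAO1. Biofilm values come from coupons exposed to 10 mg/liter agent. Planktonic values come from 10^6 CFU/ml suspensions exposed to 1 or 10 mg/liter. Both were measured by plate count.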

Pseudomonas aeruginosa [2] = assay: Antimicrobial activity against Pseudomonas aeruginosa PAO1 assessed as log reduction in bacterial count at 10 mg/L after 50 mins by BacLight Live/Dead staining; format: functional
Method in brief: (§1)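 P. aeruginosa PAO1 biofilm grown on reactor coupons (24 h batch in 1/100-strength TSB, room temp, 100 rpm, then 24 h continuous flow in 1/300-strength TSB). Coupons rinsed and soaked unstirred in 10 mg/liter agent. Biofilm removed by sonication/vortexing in PBS. Counts by plate count (24 h, 37°C), CTC (1.6 μg/ml) or Syto9/propidium iodide stain on filtered cells, each normalized to DAPI total and to untreated biofilm; log10 reduction.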

Pseudomonas aeruginosa [3] = assay: Antimicrobial activity against Pseudomonas aeruginosa PAO1 assessed as log reduction in bacterial count at 10 mg/L after 50 mins by plate count method; format: functional; method in brief: as §1
Pseudomonas aeruginosa [4] = assay: Antimicrobial activity against Pseudomonas aeruginosa PAO1 assessed as log reduction in bacterial count at 10 mg/L after 50 mins by CTC staining; format: functional; method in brief: as §1
Pseudomonas aeruginosa [5] = assay: Antimicrobial activity against Pseudomonas aeruginosa PAO1 grown as biofilms; format: functional, organism-based
Method in brief: (§2)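 PAO1 biofilm grown 24 h batch then 24 h continuous flow on coupons, exposed to 10 mg/liter agent unstirred. Biofilm dislodged by sonication/vortexing, plate counted after 24 h at 37°C in triplicate. Log10 reduction plotted against concentration × contact time; CT for 2-log inactivation taken by extrapolating the curve. Experiments repeated 2–3 times.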

Pseudomonas aeruginosa [6] = assay: Antimicrobial activity against Pseudomonas aeruginosa PAO1 grown as biofilm assessed as respiratory activity by CTC-DAPI staining; format: functional, organism-based
Method in brief: (§3)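 P. aeruginosa PAO1 reactor-grown biofilm coupons soaked in 10 mg/liter agent without stirring. Coupons stained 1 h in the dark with BacLight Syto9/propidium iodide or CTC (1.6 μg/ml, 37°C) plus DAPI (10 μg/ml), then imaged by confocal microscopy. Ratios are read at the point where plate-count culturability fell to 60%, normalized to untreated biofilm.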

Pseudomonas aeruginosa [7] = assay: Antimicrobial activity against Pseudomonas aeruginosa PAO1 grown as biofilm assessed as concentration and time required inactivate 2 log bacterial cells; format: functional; method in brief: as §2
Pseudomonas aeruginosa [8] = assay: Antimicrobial activity against Pseudomonas aeruginosa PAO1 grown as planktonic cells assessed as concentration and time required inactivate 2 log bacterial cells; format: functional
Method in brief: (§4)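 Washed overnight PAO1 cultures at 10^6 CFU/ml in 50 ml, exposed to agent at 1 or 10 mg/liter (data averaged) in capped flasks with slow magnetic stirring. Survival by plate count only. Log10 reduction plotted against CT (mg·min/liter); CT90 or 2-log CT read or extrapolated from the curve.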

Pseudomonas aeruginosa [9] = assay: Antimicrobial activity against Pseudomonas aeruginosa PAO1 grown as biofilm assessed as membrane integrity by BacLight Live/Dead staining; format: functional; method in brief: as §3
Pseudomonas aeruginosa [10] = assay: Antimicrobial activity against Pseudomonas aeruginosa PAO1 grown as planktonic cells assessed as concentration and time required inactivate 1 log bacterial cells; format: functional; method in brief: as §4

`NC[C@H]1O[C@H](O[C@H]2[C@H](O)[C@@H](O[C@H]3O[C@H](CO)[C@@H](O)[C@H](N)[C@H]3O)[C@H](N)C[C@@H]2N)[C@H](N)C[C@@H]1O` [TOBRAMYCIN] showed a Ratio (Pseudomonas aeruginosa [1]) of 33, an FC (Pseudomonas aeruginosa [2]) of 0.2 and an FC (Pseudomonas aeruginosa [3]) of 1.5. For the same compound, the FC (Pseudomonas aeruginosa [4]) was 0.9, the Activity (Pseudomonas aeruginosa [5]) was “Active” and the Activity (Pseudomonas aeruginosa [6]) was “Active”. For the same compound, the Activity (Pseudomonas aeruginosa [7]) was 1000 mg·min/L, the Activity (Pseudomonas aeruginosa [8]) was 30 mg·min/L and the Activity (Pseudomonas aeruginosa [9]) was 70%. It also gave an Activity (Pseudomonas aeruginosa [10]) of 20 mg·min/L.
